Bioassay records: PubChem BioAssay, several laboratories
An excerpt weighted towards active compounds, which were near 1.7% of everything screened.
Scp1 inh: Scp-1 phosphatase inhibitors, primary screen, biochemical, colorimetric, uHTS. inhibition, % at 20 µM. Recombinant Scp1, phosphopeptide, malachite green phosphate absorbance. AID 493091, 2011. Carboxy-terminal domain RNA polymerase II polypeptide A small phosphatase 1 (Homo …. 0.88% of 340,000 active;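 active = inhibition above about 50% at 20 µM, limit read from the data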;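 note: plate controls were DMSO wells with enzyme for no effect and wells lacking enzyme for full effect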
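Test system – truncated SCP-1 phosphatase (76-261aa) · Reagent – Phosphorylated 17-residue peptide substrate · Incubation – 45 min room-temperature reaction, 5 min colour, 30 min stabiliser · Detection – colorimetric phosphate reagent with accelerator and stabiliser, absorbance at 630 nm · Measure – % inhibition at 20 µM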
LMPTP block: LMPTP phosphatase inhibitors, primary screen, biochemical, fluorescence intensity, uHTS; Low molecular weight phosphotyrosine protein phosphatase (Homo sapiens), P24666; recombinant LMPTP-A, OMFP fluorogenic substrate; inhibition, % at 20 µM; 0.22% of 360,000 active; AID 651560, 2012;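 active = compounds that cut the enzyme signal by at least half of the control window in the single-dose screen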;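 note: plate controls were DMSO wells with enzyme plus substrate for no effect and substrate without enzyme for full effect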
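material = LMPTP-A | quantity = 0.625 nM enzyme | reagent = OMFP substrate, 400 µM final | buffer or medium = Bis-Tris pH 6.0, DTT, detergent | detection = endpoint fluorescence intensity from OMFP dephosphorylation | dosing = single 20 µM dose | read-out basis = % inhibition relative to no-enzyme and uninhibited control wells | control set = no-enzyme and uninhibited controls | timing = 50 min at room temperature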
DSG3 Ab inh: inhibitors of pemphigus antibody binding to DSG3, primary screen, biochemical, bead-based, flow cytometry, scFv-GFP; DSG3-coupled beads, scFv-anti-DSG3-GFP binding; hits give low values; binding (percent of control), % at 10 µM; 0.48% of 310,000 active;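 active = binding more than 3 SD below its plate's average and above zero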;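 note: hits lower antibody fragment binding to DSG3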
Target sequence (P32926 whole entry, looked up, the tested form may be a part): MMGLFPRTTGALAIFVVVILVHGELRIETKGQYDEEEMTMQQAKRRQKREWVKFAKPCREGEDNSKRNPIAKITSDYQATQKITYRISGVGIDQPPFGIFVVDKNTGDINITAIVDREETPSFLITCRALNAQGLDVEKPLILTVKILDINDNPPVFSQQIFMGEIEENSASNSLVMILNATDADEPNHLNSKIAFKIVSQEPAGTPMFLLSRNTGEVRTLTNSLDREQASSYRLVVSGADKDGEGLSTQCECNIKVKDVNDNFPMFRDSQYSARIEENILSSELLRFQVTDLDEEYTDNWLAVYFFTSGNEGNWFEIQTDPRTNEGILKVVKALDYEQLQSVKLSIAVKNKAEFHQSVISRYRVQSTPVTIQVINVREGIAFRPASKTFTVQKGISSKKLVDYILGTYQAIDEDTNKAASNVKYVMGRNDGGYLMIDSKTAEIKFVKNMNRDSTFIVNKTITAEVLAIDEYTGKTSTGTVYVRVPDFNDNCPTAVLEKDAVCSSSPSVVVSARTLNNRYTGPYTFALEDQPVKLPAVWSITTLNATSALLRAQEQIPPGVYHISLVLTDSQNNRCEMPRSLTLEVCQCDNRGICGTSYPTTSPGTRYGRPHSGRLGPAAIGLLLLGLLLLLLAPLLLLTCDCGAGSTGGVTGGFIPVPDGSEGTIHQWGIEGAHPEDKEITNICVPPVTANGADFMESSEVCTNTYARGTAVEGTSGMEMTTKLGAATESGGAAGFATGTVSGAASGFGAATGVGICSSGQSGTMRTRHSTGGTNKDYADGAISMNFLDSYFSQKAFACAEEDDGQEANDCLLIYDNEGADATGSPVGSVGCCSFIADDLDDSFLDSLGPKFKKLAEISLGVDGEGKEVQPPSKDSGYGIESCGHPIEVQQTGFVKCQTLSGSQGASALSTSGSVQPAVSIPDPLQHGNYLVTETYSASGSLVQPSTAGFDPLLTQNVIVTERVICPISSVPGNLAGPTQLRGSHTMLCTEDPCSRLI
SUMO1-SIM PPI: modulators of SUMO1 protein-protein interactions, primary screen, biochemical, uHTS. AID 602429, 2012. inhibition, % at 20 µM. SUMO1 binding to a labelled peptide, TR-FRET, 1 h. Small ubiquitin-related modifier 1 (Homo sapiens), P63165. 0.33% of 360,000 active; in the data active = inhibition above about 37%
STEP block: STEP phosphatase inhibitors, primary screen, biochemical, fluorescence intensity, uHTS; 0.25% of 360,000 active; recombinant STEP, OMFP fluorogenic substrate; inhibition, % at 20 µM;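 active = inhibition at 20 µM, scaled per plate between control wells, above about 37%, limit read from the data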;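 note: 0% = DMSO with enzyme and substrate and 100% = substrate only without enzyme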
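Assay system: isolated STEP enzyme / Timing: 20 min at room temperature, dark / Doses: 20 µM, 1% DMSO / Technique: fluorescence intensity, excitation 480 nm, emission 540 nm / Reagent: fluorogenic phosphatase substrate OMFP at 25 µM final / Measure: percent inhibition scaled to no-enzyme and uninhibited-enzyme controls, plate-pattern corrected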
Scp1 confirm: Scp-1 phosphatase inhibitors, retest, confirmation, biochemical, colorimetric, single concentration; shares compounds with Scp1 inh; recombinant SCP-1 catalytic domain, phosphate release, malachite green absorbance; inhibition, % at 20 µM; 61% of 2,500 active;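 note: plate controls were DMSO with enzyme for no effect and buffer wells lacking enzyme for full effect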
MG interference: colorimetric readout interference by compounds, confirmation, artefact control for Scp-1 inhibitor project, biochemical, single concentration. 2,500 tested, under 10 active. apparent inhibition (interference), % at 20 µM. shares compounds with Scp1 inh. Colorimetric interference counterscreen, malachite green absorbance 630 nm. AID 540313, 2011;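 note: compounds added after enzyme reaction finished so only phosphate colour detection is probed; plate controls were DMSO wells with completed Scp-1 reaction for no effect and substrate wells lacking enzyme for full effect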
Scp-1 Tm shift: Scp-1 binding by thermal shift, confirmation, orthogonal assay for Scp-1 inhibitor project, biophysical, differential scanning fluorimetry; shares compounds with Scp1 inh; Recombinant SCP1, Sypro Orange thermal shift Tm; thermal shift relative to vanadate control, % at 40 µM; 25% of 1,500 active; AID 540329, 2011;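 active = substances whose mean melting-temperature shift, as a percentage of the reference inhibitor's shift, reaches about 5.3%, limit read from the data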;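 note: 0% = Tm of DMSO wells and 100% = Tm with sodium orthovanadate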
* = called active by the depositor; · = not tested or not shown.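 Rule for the calls, unless noted: active = inhibition of at least 30% at 20 µM; inactive = the rest.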

SMILES	Scp1 inh	LMPTP block	DSG3 Ab inh	SUMO1-SIM PPI	STEP block	Scp1 confirm	MG interference	others
O=c1/c(=C/c2ccc(O)c([N+](=O)[O-])c2)sc2nc3ccccc3n12	81*	92*	·	5	90*	82*	-16	Scp-1 Tm shift=9.9*
COc1ccc(Cl)cc1C(=O)OCC(=O)c1c(N)n(C)c(=O)n(C)c1=O	·	0	103	5	-1	·	·
O=C(CCc1nc2ccccc2c(=O)[nH]1)NNC(=O)c1cccc(Cl)c1	62*	0	105	10	1	-13	-20
OC[C@@H](O)[C@@H](O[C@H]1O[C@H](CO)[C@@H](O)[C@H](O)[C@H]1O)[C@H](O)[C@@H](O)CO	4	-1	102	-1	1	·	·
Cc1cc(C)cc(NC(=O)COC(=O)Cn2cnc3c2c(=O)n(C)c(=O)n3C)c1	-8	-1	99	3	0	·	·
Cc1cccc(S(=O)(=O)N/N=c2\sc3ccccc3n2C)c1	-12	0	112	1	-1	·	·
CC1CCCCC1NC(=O)c1ccc(CSc2nc3ccncc3[nH]2)cc1 (stereo not given)	-9	15	96	1	2	·	·
Nc1nc(N)nc(-c2ccc(Cl)c(Cl)c2)n1	-4	-1	102	0	-4	·	·
CCc1nn2c(N3CCOCC3)cc(C)nc2c1-c1ccccc1	4	-1	96	6	-1	·	·
O=C(CC12CC3CC(CC(Br)(C3)C1)C2)NCc1ccccc1	-2	-2	106	-2	-2	·	·
Cc1nc(N2CCOCC2)c2c(C)c(C(=O)Nc3ccccc3Cl)sc2n1	51*	2	96	1	1	-13	-11
CCc1nnc(NC(=O)Cc2sc(C)nc2-c2ccc(C)cc2)s1	0	1	92	1	-4	·	·
CCCCc1c(-c2ccccc2OC)ncn1C1CCCC1	·	3	·	1	·	·	·
O=S(=O)(c1cccc2cnccc12)N1CCNCC1	60*	-1	92	-3	0	-16	-13
Cc1cccc2cc(/C=N/NC(=O)c3ccncc3)c(Cl)nc12	-11	-1	111	-2	-3	·	·
Cn1c(=O)c2nc(-c3ccc(Cl)cc3Cl)oc2c2ccccc21	73*	89*	106	10	16	19	-23
Cc1ccc(NC(=O)C2CCN(S(=O)(=O)c3cc([N+](=O)[O-])ccc3Cl)CC2)nc1	23	-1	95	-24	1	·	·
CNNC(=O)C(=O)NNS(=O)(=O)c1ccccc1	-6	0	103	-2	4	·	·
COc1ccc(-c2noc(CCC(=O)N3CCN(c4ccccc4Br)CC3)n2)cc1	54*	4	104	-3	3	-12	-8
S=C1NC2CCCCC2N1 (stereo not given)	-5	0	100	3	-1	·	·
COc1ccc(OC)c(-c2csc(NC(=O)CSc3nnnn3C)n2)c1	-1	-1	96	-2	-1	·	·
CC1CN(CCc2ccccc2)c2nc3c(c(=O)n(C)c(=O)n3C)n2C1 (stereo not given)	-2	1	95	-5	-2	·	·
CC(c1ccc(F)cc1)n1cc(C(=O)NCCN(C)C)nn1 (stereo not given)	-4	-3	105	-5	0	·	·
CCOCCCNC(=O)c1ccc(-n2c(=S)[nH]c3ccccc3c2=O)cc1	-2	1	112	-2	-5	·	·
O=C(Cc1ccccc1)N/N=C/c1ccc(OCC(=O)Nc2ccccc2)cc1	82*	1	93	6	-2	44*	-13	Scp-1 Tm shift=-16
SMILES	Scp1 inh	LMPTP block	DSG3 Ab inh	SUMO1-SIM PPI	STEP block	Scp1 confirm	MG interference	others
O=C(Nc1ccc2c(c1)OCCO2)C1CCCN1S(=O)(=O)c1cccc2cccnc12 (stereo not given)	57*	0	114	-1	-2	-16	-15
C[N+]1(CC(=O)OC2CCCCCCCCCCC2)CCCC1	8	0	103	-2	3	·	·
C=CCOCCN1C(=O)C2C3C=CC(C2C1=O)C1C2C(=O)N(CCOCC=C)C(=O)C2C31 (stereo not given)	61*	2	94	-1	0	72*	-10	Scp-1 Tm shift=-20
Cn1c(=O)cc(OCC(=O)NCCC2=CCCCC2)c2ccccc21	-3	-1	109	1	-1	-8	-10
Cc1ccc(S(=O)(=O)N2CCCC2C(=O)OCc2ccccc2)cc1 (stereo not given)	-10	0	102	3	-2	·	·
CCC12CCCN3CCC4(C(=C(C(=O)OC)C1)Nc1ccccc14)C32 (stereo not given)	61*	2	105	-1	-3	-10	-13
C[n+]1ccccc1/C=C/c1ccc(F)c(F)c1	102*	0	98	-14	1	-21	-21
O=S(=O)(Nc1ncccn1)c1ccc(-n2cnnn2)cc1	-3	-2	105	1	1	·	·
NC(=O)c1ccc(-c2ccc(Br)cc2)o1	-3	1	·	-15	-4	·	·
CSCC[C@H](NS(=O)(=O)c1ccc(C(C)=O)cc1)c1nnc2ccccn12	61*	3	79	0	55*	64*	-4	Scp-1 Tm shift=-13
O=C(CN1CCc2ccccc21)NCc1ccc2c(c1)OCO2	-1	1	106	22	-2	·	·
Cc1ccc(/C=N/NC(=O)C2CCN(Cc3ccc(F)cc3Cl)CC2)o1	1	2	87	-9	-4	·	·
Cc1nc(SCC(=O)O)c(C#N)c2c1CCCC2	96*	2	101	26	16	70*	-13	Scp-1 Tm shift=4
O=C(Nc1nccs1)c1cc(-c2ccccc2)nc2ccccc12	-5	3	84	-4	-2	·	·
